Source: PubChem BioAssay
Shown are actives, neighbours in structure and some others; about 3.5% of the full set was active somewhere.
MrgX1 ag: agonists of human MrgX1 receptor, primary screen, HEK293 cells, Fluo-4 calcium flux; Mas-related G-protein coupled receptor member X1 (Homo sapiens), Q96LB2; actives 0.44% (n = 310,000); B-score at 10 µM; Fluo-4 calcium fluorescence, agonist mode; stronger effect = higher value; AID 588627, 2011;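 active = calcium response B-score plate-corrected fluorescence ratio at least 3 library SD, with starting fluorescence B-score inside 5 SD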
Target sequence (Q96LB2 whole entry, looked up): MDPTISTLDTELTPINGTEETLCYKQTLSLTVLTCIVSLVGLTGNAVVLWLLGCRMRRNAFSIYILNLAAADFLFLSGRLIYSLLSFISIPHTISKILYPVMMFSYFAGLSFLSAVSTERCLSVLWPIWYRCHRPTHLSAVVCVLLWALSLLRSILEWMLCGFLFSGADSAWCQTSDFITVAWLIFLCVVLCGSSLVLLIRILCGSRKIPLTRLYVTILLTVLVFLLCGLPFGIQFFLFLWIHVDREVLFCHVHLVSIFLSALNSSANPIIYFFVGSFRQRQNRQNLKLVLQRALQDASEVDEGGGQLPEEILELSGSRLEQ
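System: HEK293 cells stably expressing human MrgX1 receptor; Dosing: test compound in the initial addition of three; Schedule: overnight plating, then 30 min 37 °C plus 30 min room-temperature dye loading; Detection: kinetic calcium dye fluorescence, Fluo-4 NW; Controls: per-plate positive and negative controls for Z′ factor.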
MrgX1 PAM: positive allosteric modulators of MrgX1, primary screen, HEK293 cells, Fluo-4 calcium flux. FDSS; stronger effect = higher value. actives 0.63% (n = 310,000). B-score at 10 µM. AID 588675, 2011;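 active = plate-corrected calcium response at least 3 library SD above typical, normal starting fluorescence, not activating the receptor alone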;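 note: compound read alongside a low EC10 to EC30 dose of BAM8-22 agonist; peak minus trough fluorescence over baseline measured at the second addition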
MrgX1 antag: antagonists of human MrgX1 receptor, primary screen, HEK293 cells, Fluo-4 calcium flux; AID 588676, 2011; B-score at 10 µM; Mas-related G-protein coupled receptor member X1 (Homo sapiens), Q96LB2; BAM8-22 antagonism; stronger effect = lower value; actives 1.3% (n = 310,000);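 active = calcium-response B-score plate-corrected more than 3 library SD below zero, starting fluorescence within 5 deviations, no agonist response on first addition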;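 note: peak minus trough fluorescence over baseline after final BAM8-22 challenge near maximal dose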
RGS4 act: RGS4 potentiators or activators, primary screen, cell-based, HEK293 M3R inducible RGS4, calcium flux; carbachol calcium flux Fluo4; stronger effect = lower value; B-score at 10 µM; actives 0.92% (n = 310,000); AID 463111, 2010;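 active = B-score of the integrated calcium signal more than 4 SD below the library mean, with starting fluorescence not abnormally high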;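 note: negative B-score means reduced calcium response which marks RGS4 activation or potentiation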
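Assay system: HEK293 FlpIn-TREx cells, stable M3R, doxycycline-inducible RGS4 / Probe or stimulus: carbachol, ECmax concentration / Times: overnight RGS4 induction, 30 min dye load 37 °C, 20 min compound RT / Signal: kinetic calcium fluorescence imaging with Fluo4-AM dye, 2 µM / Measure: Agonist-evoked peak-minus-minimum fluorescence over baseline, integrated ratio, B score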
RGS4 inh: RGS4 inhibitors, primary screen, cell-based, HEK293 M3R inducible RGS4, calcium flux; Regulator of G-protein signaling 4 (Homo sapiens), P49798; Fluo-4 calcium flux; stronger effect = higher value; triggered by carbachol at its EC20; B-score at 10 µM; actives 0.45% (n = 310,000);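 active = B-score, a plate-corrected calcium signal, over three deviations above library mean, with baseline fluorescence within five deviations of library mean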;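 note: RGS4 expression induced by doxycycline in cells with stable M3 receptor; B-score is computed from the integrated fluorescence ratio over baseline after carbachol; higher B-score means a larger calcium signal and so more RGS4 inhibition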
Target sequence (P49798 whole entry, looked up): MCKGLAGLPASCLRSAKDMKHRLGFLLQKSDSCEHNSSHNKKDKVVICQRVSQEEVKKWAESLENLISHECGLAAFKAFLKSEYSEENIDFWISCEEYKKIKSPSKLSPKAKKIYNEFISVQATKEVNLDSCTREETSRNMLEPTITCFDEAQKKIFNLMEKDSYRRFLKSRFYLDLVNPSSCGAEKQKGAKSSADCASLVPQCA
A number is an active result; . = inactive; / = no result given.

SMILES | MrgX1 ag | MrgX1 PAM | MrgX1 antag | RGS4 act | RGS4 inh
Cc1ccc(-n2c(SCC(N)=O)nnc2-c2ccc(S(=O)(=O)N3CCCCC3)cc2)c(C)c1 | . | . | . | -7.1 | .
NS(=O)(=O)c1ccc(-c2ccc(/C=C3\SC(=S)N(C4CCS(=O)(=O)C4)C3=O)o2)cc1 (stereo not given) | . | . | -8.6 | . | .
NC1=NS(=O)(=O)NC1c1ccc(Br)cc1 (stereo not given) | . | . | . | . | .
COc1ccc(NC(=O)CN2C(=O)NC3(CCCC3)C2=O)cc1OC | . | . | . | . | .
O=[N+]([O-])c1ccc(N=Cc2ccc(Br)c([N+](=O)[O-])c2)cc1 | 33.8 | . | . | . | .
O=C(Nc1ccccc1C(=O)O)c1ccc(NC(=O)c2ccc(Br)o2)cc1 | . | . | . | . | .
O=C1C2C3C=CC(CO)(O3)C2C(=O)N1c1ccccc1-c1ccccc1 (stereo not given) | 34 | . | . | / | /
COc1ccc(/C=C2/C(=N)N3N=C(CC(=O)N4CCCC4)SC3=NC2=O)cc1 | 35 | . | . | . | .
C#CCN(C)CC/C=C1\c2ccccc2CSc2ccccc21 | . | . | . | -8.66 | .
C=CCN(C)CC/C=C1\c2ccccc2CSc2ccccc21 | . | . | . | -10.6 | .
O=C1N=C(N2CCc3ccccc3C2)S/C1=C\c1cccc(O)c1 | . | . | . | -8.3 | .
CCOC(=O)C1=C(CS(=O)(=O)c2ccccc2)NC(=O)NC1c1ccc(OC)c(OC)c1 (stereo not given) | . | . | . | . | .
CCCC(=O)N1CCN(c2ccc(NC(=O)c3cc4ccccc4o3)cc2Cl)CC1 | . | . | . | -8.59 | .
O=C(CSc1ccc(-c2ccc(F)cc2)nn1)N1CCCc2ccccc21 | . | . | . | -7.4 | .
COC(=O)c1cc2nc(-c3ccccc3)cc(C)n2n1 | . | . | . | . | .
Cc1cc(OCc2cc(C(=O)N3CCC(Oc4cccnc4)CC3)no2)cc(C)c1Cl | . | . | . | -7 | .
CC(C)N1CCc2c(sc(NC(=O)Cc3ccccc3)c2C(N)=O)C1 | . | . | . | . | .
Cc1ccc2c(c1)N(C(=O)CCC(=O)Nc1ccccc1Cl)CC(C)O2 (stereo not given) | . | . | . | . | .
O=C1Nc2ccccc2C1(O)C/C(=N/O)c1ccccc1 (stereo not given) | . | . | -7.52 | . | .
O=C(CCc1ccccc1)NNC(=O)Nc1ccc(F)c(Cl)c1 | . | . | . | . | .
O=C(O)c1cccc(-c2ccc(/C=N/Nc3ccc([N+](=O)[O-])cc3)o2)c1 | . | . | -7 | . | .
O=C(NNC(=O)C1CC1c1ccccc1)Nc1cccc(Cl)c1 (stereo not given) | . | . | -5.4 | . | .
CN1CCN(/N=C/c2ccc(-c3ccc([N+](=O)[O-])cc3Cl)o2)CC1 | . | . | -4.6 | . | .
CN(CC(=O)Nc1ccccc1Cl)C(=O)c1cc(-c2cccs2)nn1-c1ccccc1 | . | . | . | . | .
COc1ccc(CC(=O)N(C)CC(=O)Nc2cccc(F)c2)cc1S(=O)(=O)N1CCOCC1 | . | . | -5.3 | . | .
SMILES | MrgX1 ag | MrgX1 PAM | MrgX1 antag | RGS4 act | RGS4 inh
CCC(=O)N1CCN(c2ccc(NC(=O)c3cc4ccccc4o3)cc2Cl)CC1 | . | . | . | -7.48 | .
Cc1sc2ncnc(N3CCC(C(=O)NNC(=O)COc4ccccc4F)CC3)c2c1C | . | . | . | -7.68 | .
CC(=O)OCCNc1cc(SCc2ccco2)c2nonc2c1[N+](=O)[O-] | . | . | . | . | .
CC(C)(C)OC(=O)N1CCCN(C(=O)Nc2ccc(C(F)(F)F)cc2)CC1 | . | . | . | . | .
Cn1c(=O)c(=O)n(C)c2cc(N3CCOCC3)c(NS(=O)(=O)c3ccc(F)c(Cl)c3)cc21 | . | . | . | . | .
COc1cc(N2CCCC2)c(OC)cc1/C=C(/C#N)c1ccc(Br)cc1 | . | . | -4.59 | . | .
O=c1[nH][nH]c(-c2ccccc2O)c1C(C[N+](=O)[O-])c1cccc(Cl)c1 (stereo not given) | . | . | . | . | .
Cc1sc2ncnc(N3CCC(C(=O)NNC(=O)COc4ccccc4Cl)CC3)c2c1C | . | . | -6.97 | -8.04 | .
O=C(Nc1ccc(Cl)cn1)c1ccc([N+](=O)[O-])o1 | / | / | / | . | .
O=C(O)C(c1ccccc1)N1C(=O)/C(=C\c2ccc(O)c(O)c2)SC1=S (stereo not given) | 27 | . | . | . | .
Cc1ccc(-c2nnc3n2CCCCC3)cc1 | . | . | . | . | .
CC(O)(C#CCN1CCCC1)c1ccccc1 (stereo not given) | . | . | . | . | .
O=C(NC1CCCCC1)C(c1ccc(F)cc1)N(Cc1ccccc1)C(=O)CN1C(=O)c2ccccc2S1(=O)=O (stereo not given) | . | . | . | . | .
Cc1cc(C)c2c(CN3CCOCC3)cc(=O)oc2c1C | . | . | . | . | .
COc1ccc(CNC(=O)CSc2nc3ccc(N)cc3s2)cc1 | . | . | . | . | .
Cc1cccc(-n2c(C)cc(/C=N/n3cnnc3)c2C)c1 | . | . | . | -7.3 | .
COc1ccc(/C=C/c2ccc3cccc(O)c3n2)c(OC)c1OC | . | . | . | . | .
CC1=CC2=NC(=O)/C(=C\c3ccc(OC(=O)c4ccco4)cc3)C(=N)N2O1 | . | . | . | . | .
S=C(NCCC(c1ccccc1)c1ccccc1)Nc1ccc(Cl)cc1 | . | . | . | -7.9 | .
CC(C)CCN(C(=O)C1CSC2(C)CCC(=O)N12)c1c(N)n(Cc2ccccc2)c(=O)[nH]c1=O (stereo not given) | . | . | . | . | .
O=C(CN(C(=O)CCC(=O)Nc1nccs1)c1ccc(F)cc1)NCc1ccc(F)cc1 | . | . | . | . | .
COC(=O)C1=C(C)OC(N)=C(C#N)C1c1ccco1 (stereo not given) | . | . | . | . | .
COc1ccc(CN(CCC(c2ccccc2)c2ccc(OC(C)C)cc2)C(=O)CCl)cc1OC (stereo not given) | . | 10 | . | -7.1 | .
Cc1csc(NC(=O)c2ccc(S(=O)(=O)N3CCN(C)CC3)cc2)n1 | . | . | . | . | .
